Test results: ChEMBL document CHEMBL1137764, “Design, synthesis, antibacterial activity and physicochemical parameters of novel N-4-piperazinyl derivatives of norfloxacin” (Bioorg Med Chem, 2009)
In brackets after ≈: the same amount, converted by molar mass.

Legend:
[1] = test system: Escherichia coli; assay: Antimicrobial activity against Escherichia coli after 24 hrs by agar diffusion technique; format: functional; conditions: for MIC: Escherichia coli, 24 h
Method in brief: (§1)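 Agar cup diffusion on Mueller-Hinton agar seeded from 10⁶ CFU/mL suspensions, with 10 mm cups in a 3–4 mm layer. Compounds were in DMF (10 mg/mL stock) at several concentrations. Plates were incubated at 37 °C and zones measured after 24 h. MIC was taken as the intercept of the plot of log concentration against inhibition zone diameter.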

[2] = test system: Klebsiella pneumoniae; assay: Antimicrobial activity against Klebsiella pneumoniae at 64 ug/ml after 24 hrs by agar diffusion technique; format: functional; conditions: read-out: DIZ
Method in brief: (§2)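 Strains came from a university microbiology department. Inocula were 10⁶ CFU/mL. Mueller-Hinton agar was seeded with culture, poured 3–4 mm thick, and 10 mm cups were bored. Compounds were dissolved in DMF (10 mg/mL stock), diluted, and the solution was placed in the cups. Plates were incubated at 37 °C overnight. Inhibition zone diameter (mm) was read at 24 h.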

[3] = test system: Pseudomonas aeruginosa; assay: Antimicrobial activity against Pseudomonas aeruginosa at 128 ug/ml after 24 hrs by agar diffusion technique; format: functional; conditions: read-out: DIZ; method in brief: as §2
[4] = test system: Klebsiella pneumoniae; assay: Antimicrobial activity against Klebsiella pneumoniae at 128 ug/ml after 24 hrs by agar diffusion technique; format: functional; conditions: read-out: DIZ; method in brief: as §2
[5] = test system: Escherichia coli; assay: Antimicrobial activity against Escherichia coli at 16 ug/ml after 24 hrs by agar diffusion technique; format: functional; conditions: read-out: DIZ; method in brief: as §2
[6] = test system: Pseudomonas aeruginosa; assay: Antimicrobial activity against Pseudomonas aeruginosa at 64 ug/ml after 24 hrs by agar diffusion technique; format: functional; conditions: read-out: DIZ; method in brief: as §2
[7] = test system: Escherichia coli; assay: Antimicrobial activity against Escherichia coli at 4 ug/ml after 24 hrs by agar diffusion technique; format: functional; conditions: read-out: DIZ; method in brief: as §2
[8] = test system: Escherichia coli; assay: Antimicrobial activity against Escherichia coli at 64 ug/ml after 24 hrs by agar diffusion technique; format: functional; conditions: read-out: DIZ; method in brief: as §2
[9] = test system: Pseudomonas aeruginosa; assay: Antimicrobial activity against Pseudomonas aeruginosa at 512 ug/ml after 24 hrs by agar diffusion technique; format: functional; conditions: read-out: DIZ; method in brief: as §2
[10] = test system: Staphylococcus aureus; assay: Antimicrobial activity against Staphylococcus aureus at 4 ug/ml after 24 hrs by agar diffusion technique; format: functional; conditions: read-out: DIZ; method in brief: as §2
[11] = test system: Pseudomonas aeruginosa; assay: Antimicrobial activity against Pseudomonas aeruginosa at 4 ug/ml after 24 hrs by agar diffusion technique; format: functional; conditions: read-out: DIZ; method in brief: as §2
[12] = test system: Pseudomonas aeruginosa; assay: Antimicrobial activity against Pseudomonas aeruginosa after 24 hrs by agar diffusion technique; format: functional; conditions: for MIC: Pseudomonas aeruginosa, 24 h; method in brief: as §1
[13] = test system: Klebsiella pneumoniae; assay: Antimicrobial activity against Klebsiella pneumoniae at 512 ug/ml after 24 hrs by agar diffusion technique; format: functional; conditions: read-out: DIZ; method in brief: as §2
[14] = test system: Escherichia coli; assay: Antimicrobial activity against Escherichia coli at 512 ug/ml after 24 hrs by agar diffusion technique; format: functional; conditions: read-out: DIZ; method in brief: as §2
[15] = test system: Staphylococcus aureus; assay: Antimicrobial activity against Staphylococcus aureus after 24 hrs by agar diffusion technique; format: functional; conditions: for MIC: Staphylococcus aureus, 24 h; method in brief: as §1
[16] = Octanol-phosphate buffer partition coefficient, log D at pH 7.4 by spectrophotometry; format: physicochemical
Method in brief: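 Shake-flask method. A 0.2 mg/mL stock was diluted into pH 7.4 phosphate buffer and mixed with an equal volume of n-octanol, phases mutually presaturated and protected from light. Samples were vortexed 3 min, then shaken 5 h at 25 °C. Both phases were assayed by UV at 270–280 nm. D is the molar concentration ratio, octanol to aqueous.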

[17] = test system: Pseudomonas aeruginosa; assay: Antimicrobial activity against Pseudomonas aeruginosa at 16 ug/ml after 24 hrs by agar diffusion technique; format: functional; conditions: read-out: DIZ; method in brief: as §2
[18] = test system: Staphylococcus aureus; assay: Antimicrobial activity against Staphylococcus aureus at 512 ug/ml after 24 hrs by agar diffusion technique; format: functional; conditions: read-out: DIZ; method in brief: as §2
[19] = test system: Klebsiella pneumoniae; assay: Antimicrobial activity against Klebsiella pneumoniae at 16 ug/ml after 24 hrs by agar diffusion technique; format: functional; conditions: read-out: DIZ; method in brief: as §2
[20] = test system: Staphylococcus aureus; assay: Antimicrobial activity against Staphylococcus aureus at 64 ug/ml after 24 hrs by agar diffusion technique; format: functional; conditions: read-out: DIZ; method in brief: as §2
[21] = test system: Staphylococcus aureus; assay: Antimicrobial activity against Staphylococcus aureus at 16 ug/ml after 24 hrs by agar diffusion technique; format: functional; conditions: read-out: DIZ; method in brief: as §2
[22] = test system: Staphylococcus aureus; assay: Antimicrobial activity against Staphylococcus aureus at 128 ug/ml after 24 hrs by agar diffusion technique; format: functional; conditions: read-out: DIZ; method in brief: as §2
[23] = test system: Klebsiella pneumoniae; assay: Antimicrobial activity against Klebsiella pneumoniae at 4 ug/ml after 24 hrs by agar diffusion technique; format: functional; conditions: read-out: DIZ; method in brief: as §2
[24] = test system: Klebsiella pneumoniae; assay: Antimicrobial activity against Klebsiella pneumoniae after 24 hrs by agar diffusion technique; format: functional; conditions: for MIC: Klebsiella pneumoniae, 24 h; method in brief: as §1
[25] = test system: Escherichia coli; assay: Antimicrobial activity against Escherichia coli at 128 ug/ml after 24 hrs by agar diffusion technique; format: functional; conditions: read-out: DIZ; method in brief: as §2

| MIC [1] [µg/mL] | MIC [12] [µg/mL] | MIC [15] [µg/mL] | logD [16] | Compound | logMIC [1] | zone of inhibition at 64 µg/mL [2] [mm] | zone of inhibition at 128 µg/mL [3] [mm] | zone of inhibition at 128 µg/mL [4] [mm] | zone of inhibition at 16 µg/mL [5] [mm] | zone of inhibition at 64 µg/mL [6] [mm] | zone of inhibition at 4 µg/mL [7] [mm] | zone of inhibition at 64 µg/mL [8] [mm] | zone of inhibition at 512 µg/mL [9] [mm] | zone of inhibition at 4 µg/mL [10] [mm] | zone of inhibition at 4 µg/mL [11] [mm] | logMIC [12] | zone of inhibition at 512 µg/mL [13] [mm] | zone of inhibition at 512 µg/mL [14] [mm] | logMIC [15] | zone of inhibition at 16 µg/mL [17] [mm] | other results |
| --- | --- | --- | --- | --- | --- | --- | --- | --- | --- | --- | --- | --- | --- | --- | --- | --- | --- | --- | --- | --- | --- |
| 11 (≈ 31.7 µM) | 6 (≈ 17.3 µM) | < 1 | 0.087 | CCn1cc(C(=O)O)c(=O)c2cc(F)c(N3CCN(C=O)CC3)cc21 [4-N-FORMYL-1-PIPERAZINYL-NORFLOXACIN] | 1.04 | 0 | 13 | 0 | 2 | 7 | 2 | 2 | 13 | 7 | 0 | 0.78 | 8 | 13 | 0 | 2 | zone of inhibition at 512 µg/mL [18]: 12 mm; zone of inhibition at 16 µg/mL [19]: 0 mm; zone of inhibition at 64 µg/mL [20]: 8 mm; zone of inhibition at 16 µg/mL [21]: 8 mm; zone of inhibition at 128 µg/mL [22]: 15 mm; zone of inhibition at 4 µg/mL [23]: 0 mm; logMIC [24]: 2.11; MIC [24]: 128 µg/mL (≈ 369 µM); zone of inhibition at 128 µg/mL [25]: 4 mm |
| 4 (≈ 8.9 µM) | 128 (≈ 285 µM) | 128 (≈ 285 µM) | -0.043 | CCn1cc(C(=O)O)c(=O)c2cc(F)c(N3CCN(Cn4cnc5ccccc54)CC3)cc21 | 0.6 | 3 | 0 | 8 | 3 | 0 | 0 | 6 | 15 | 0 | 0 | 2.11 | 20 | 10 | 2.11 | 0 | zone of inhibition at 512 µg/mL [18]: 3 mm; zone of inhibition at 16 µg/mL [19]: 0 mm; zone of inhibition at 64 µg/mL [20]: 0 mm; zone of inhibition at 16 µg/mL [21]: 0 mm; zone of inhibition at 128 µg/mL [22]: 0 mm; zone of inhibition at 4 µg/mL [23]: 0 mm; logMIC [24]: 1.15; MIC [24]: 14 µg/mL (≈ 31.1 µM); zone of inhibition at 128 µg/mL [25]: 7 mm |
| < 1 | 5 (≈ 11.6 µM) | 4 (≈ 9.29 µM) | -0.8 | CCn1cc(C(=O)O)c(=O)c2cc(F)c(N3CCN(CN4C(=O)CCC4=O)CC3)cc21 | 0 | 20 | 15 | 22 | 0 | 13 | 0 | 0 | 27 | 0 | 0 | 0.7 | 31 | 5 | 0.6 | 9 | zone of inhibition at 512 µg/mL [18]: 22 mm; zone of inhibition at 16 µg/mL [19]: 15 mm; zone of inhibition at 64 µg/mL [20]: 12 mm; zone of inhibition at 16 µg/mL [21]: 4 mm; zone of inhibition at 128 µg/mL [22]: 13 mm; zone of inhibition at 4 µg/mL [23]: 8 mm; logMIC [24]: 2.11; MIC [24]: 128 µg/mL (≈ 297 µM); zone of inhibition at 128 µg/mL [25]: 0 mm |
